Screening results from PubChem BioAssay.
Rows were chosen to be rich in hits. Some 2.9% of all compounds tested hit in one or more screens of this group.
PglD inh: PglD (C. jejuni) enzyme inhibition. purified PglD enzyme, DTNB colorimetric CoA detection. 360,000 compounds, 0.098% hits. AID 602405. inhibition, % at 12.5 µM; in the data active = inhibition above about 16%, passing the limit was not always enough; inconclusive = no clear call, values can overlap the other calls
PGC1a acetyl inh: PGC1a acetylation modulation, inhibitor mode; AID 651687; inhibition, % at 15.6 µM; 350,000 compounds, 0.17% hits; U2OS PGC1a acetylation, AlphaScreen anti-acetyl-lysine; with virally co-expressed GCN5 acetyltransferase;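 active = every replicate shows inhibition of at least 40%; inconclusive = mean inhibition at least 40% but some replicate below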;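 also: 0% = neutral control wells and 100% = positive control wells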
FGF22 binding: shifts melting point of recombinant human FGF22; AID 651658; recombinant FGF22 thermal shift, SYPRO orange fluorescence; percent of sucrose octasulfate shift, DMSO zero; 340,000 compounds, 1.5% hits; activity (Tm shift, normalised), % at 9.99 µM;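 active = mean Tm shift, scaled 0 neutral to 100 positive control, at about 1.3% or above, every replicate too, limit read from the data; inconclusive = no clear call, values can overlap the other calls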
Target sequence (Q9HCT0 whole entry, looked up): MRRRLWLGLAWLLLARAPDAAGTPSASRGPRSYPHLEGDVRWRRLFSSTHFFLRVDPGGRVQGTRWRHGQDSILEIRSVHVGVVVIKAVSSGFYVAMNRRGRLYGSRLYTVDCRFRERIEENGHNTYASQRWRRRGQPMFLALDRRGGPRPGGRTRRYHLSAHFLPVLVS
Cneo AK release: Cryptococcus neoformans lysis via adenylate kinase release. C. neoformans lysis, adenylate kinase release luminescence, 4 h; normalised: neutral wells 0, clomiphene wells 100. lysis activity, % at 15 µM. 360,000 compounds, 0.2% hits. AID 651654;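 active = mean lysis activity across replicates of at least 80%, whatever share of replicates individually reach that level; inactive = mean lysis activity below 80%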
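Assay system: log-phase C. neoformans yeast / Quantity: yeast cell density of 5 × 10^6 cells/mL / Medium: fresh YPD growth medium / Compound: single dose / Timing: static 4 h at 37 °C with compound, 1 h detection / Measured by: adenylate kinase release luminescence / Read-out: lysis from increased AK signal / Benchmarks: Clomiphene as positive lysis control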
Ecoli rRNA inh: inhibitors of bacterial rRNA selective over humanized ribosomes. E. coli WT GFP vs humanized-ribosome RFP mutants, fluorescence, 24 h; stronger effect = lower value; DMSO median 0, no signal -100. GFP signal change (wild-type ribosome), % (no concentration beside the values). AID 720706. 350,000 compounds, 1.6% hits;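 active = significant combined selectivity score with lowered wild-type GFP, culture density cut under 30%, mutant RFP and density less affected; inactive = any of these conditions unmet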
Vif imaging: HIV Vif inhibition; inhibition, % at 7.49 µM; HEK293T cells, Vif self-association by quenched fluorescence, imaging, 24 h; 340,000 compounds, 0.35% hits; in the data active = inhibition above about 50%, passing the limit was not always enough; inconclusive = no clear call, values can overlap the other calls; inactive = below about 31%
HepG2 cytotox: cytotoxic compounds in HepG2 cells | shares compounds with Ecoli rRNA inh | HepG2 viability, ATP luminescence, 72 h | activity change, negative = cytotoxicity, unspecified at 26 µM | 30 tested, under 10 active | AID 743480;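 active = compounds whose fitted half-maximal signal-loss concentration is at most twice their highest valid dose; inconclusive = flat curve with 30 to 70% signal loss, or poor fit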
AID977621: growth inhibition of wild-type GFP E. coli, dose response, H69 mutant RFP, cherry-pick | 1,900 tested, under 10 active | E. coli wild-type GFP strain growth, fluorescence, 24 h | shares compounds with Ecoli rRNA inh | activity change, negative = inhibition at 50 µM | AID 977621;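 active = Wild-type ribosome reporter drop at least double the humanized mutant ribosome reporter drop, growth loss under a set limit; inconclusive = no clear call, values can overlap the other calls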;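 also: wild-type GFP and H69 mutant RFP strains grown together 50/50 in each well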
AID977628: E. coli growth inhibition, wild-type GFP versus h24 humanized RFP strain, dose response, h24 mutant RFP vs wild-type GFP, cherry-pick; shares compounds with Ecoli rRNA inh; AID 977628; activity change, negative = inhibition at 50 µM; E. coli WT GFP strain growth, fluorescence, 24 h; 1,900 tested, under 10 active;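 active = compound lowering the normal-ribosome reporter at least twice as much as the humanized-ribosome reporter, growth loss under a set limit; inconclusive = no clear call, values can overlap the other calls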;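 also: wild-type GFP and h24 humanized RFP strains co-cultured 1 to 1 per well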
Numbers without * were called inactive; u = inconclusive; x = no result shown; ! = not confirmed by another sample.

SMILES	PglD inh	PGC1a acetyl inh	FGF22 binding	Cneo AK release	Ecoli rRNA inh	Vif imaging	AID977621	AID977628	others
CN(C)C(=O)c1cccc(-c2ccc(C3[C@H]4CNC[C@@H]3N4S(=O)(=O)c3ccccc3F)cc2)c1 (stereo not given in full)	x	7	0	x	-22*!	x	-8	u
COc1ccc(Nc2oc(-c3ccco3)nc2S(=O)(=O)c2ccc(F)cc2)cc1	5	x	0	-2	-29*	0	x	x	HepG2 cytotox=8.3
Cc1ccc(-n2nc(C)c3c(C)c(CCC(=O)O)c(C)nc32)cc1C	4	-3	0	0	-26*	-15	-15	x
Cc1cc(NC(=O)c2sc(Nc3ccc(F)c(Cl)c3)nc2N)no1	2	-9	0	-1	-22*	-3	-10	0.055
COc1cc2c(cc1OC)C1(C)N(CC2)C(C(C)=O)=NN1c1ccc(Cl)cc1 (stereo not given)	-2	-5	0	-1	-17*	-4	-3.4	x
O=C(COC(=O)C1CC2C=CC1C2)NCCc1ccccc1 (stereo not given)	-243	3	0	-3	-21*	-7	-20	-8.4
O=C(O)c1ccc(Cl)c(S(=O)(=O)Nc2ccccc2Cc2ccccc2)c1	7	16	0	8	-19*	-19	x	u
CC(CNc1ccc(Cl)cc1)(CNc1ccc(Cl)cc1)[N+](=O)[O-]	1	-16	0	-1	-20*	25	u	u	HepG2 cytotox=16
COc1ccc(OC)c(NC(=O)COC(=O)C2CCN(C(=O)c3ccc(Cl)cc3)CC2)c1	x	x	0	x	-27*	-3	-7.7	x
C[C@@H]1CN([C@@H](C)CO)C(=O)c2cc(NC(=O)Nc3cccc4ccccc34)ccc2O[C@@H](C)CCCCO[C@@H]1CN(C)C	x	0	x	x	-5	x	-2	u
C[C@@H]1CN([C@@H](C)CO)C(=O)c2cc(/C=C/c3ccccc3)cnc2O[C@@H]1CN(C)C(=O)C1CC1	x	4	x	x	3	x	x	x
O=C(NCc1ccccc1Cl)c1ccc2c(c1)SC1=NS(=O)(=O)CCN12	x	x	1	x	-20*	5	-13	-9.4
CC(=O)c1cccc(S(=O)(=O)N2CCC(c3nc4ccccc4[nH]3)CC2)c1	1	19	0	1	2	7	x	x
C[C@@H]1CCCCO[C@@H](CN(C)C)[C@@H](C)CN([C@@H](C)CO)C(=O)c2cc(NC(=O)Nc3cccc4ccccc34)ccc2O1	-4	-5	-1	2	-3	x	-7	u
O=C(C[C@@H]1C=C[C@@H](NC(=O)CC2CC2)[C@H](CO)O1)NCC(F)(F)F	-2	-1	0	2	0	x	x	x
CC(c1ccc(F)cc1)n1c(-c2ccc3ccccc3n2)n[nH]c1=S (stereo not given)	-2	x	x	32	-32*	10	-4.7	x
CCOC(=O)[C@]12CCCC=C1N(Cc1ccccc1)C(=O)[C@H](CC(=O)NCc1ccc(OC)c(OC)c1)C2	x	x	0	x	-3	x	x	x
O=c1c(Cl)c(Nc2cccc(Cl)c2)cnn1-c1nc2ccccc2s1	x	x	x	x	x	-10	x	x
C=CCc1cccc(/C=N/NC(=O)C(=O)Nc2ccc(C)cc2)c1O	x	-8	0	x	31	3	x	x
COc1ccc(-c2ccc3ccccc3n2)cc1OC	x	3	0	x	-34*	0	x	u
O=C(Nc1ccc2ccccc2n1)c1ccccc1Cl	-15	5	0	-3	-9	-6	x	x
O=C(CCSCCC(=O)NN=Cc1ccccc1O)NN=Cc1ccccc1O	x	11	0	x	5	-1	x	x
O=[N+]([O-])c1ccccc1Oc1ccc(Cl)c2cccnc12	x	3	0	x	-29*	8	-14	x
Fc1ccc(-c2nc3ccc(Cl)cn3c2Cc2cccc(Cl)c2)cc1	2	-1	0	2	-21*	x	8.2	-17
COCC(=O)Nc1ccc2c(c1)C(=O)N(C)C[C@@H](OC)[C@H](C)CN(Cc1ccccc1C(=O)O)[C@H](C)CO2	-3	-1	0	0	3	x	x	x
SMILES	PglD inh	PGC1a acetyl inh	FGF22 binding	Cneo AK release	Ecoli rRNA inh	Vif imaging	AID977621	AID977628	others
O=C(C[C@H]1CC[C@H]2[C@@H](COC[C@@H](O)CN2C(=O)Nc2cccc(Cl)c2)O1)NCC1CCCCC1	-4	-2	0	-10	-54	x	x	x
CCOc1cc(/C=C/C(=O)NCCc2ccc(S(N)(=O)=O)cc2)ccc1OCC(C)C	x	8	0	x	-4	0	x	x
CCOC(=O)c1c(NC(=O)CN2CCC(C)CC2)sc(C)c1C	-1	6	0	3	-21*	14	2.2	-14
O=c1c2ccccc2nc(SCc2ccccc2)n1CC1CCCO1 (stereo not given)	x	x	0	x	-21*	0	-12	-18
CCCNC(=O)[C@H]1[C@H](CO)[C@H]2Cn3c(ccc(-c4ccncc4)c3=O)[C@@H]1N2CC1CC1	-1	2	x	x	3	x	x	x
CCc1nnc(NS(=O)(=O)c2ccc(NC(=O)c3cccc4ccccc34)cc2)s1	3	-15	0	-9	-19*	3	1.4	u
O=C(C[C@H]1CC[C@H](NS(=O)(=O)c2cccc(F)c2)[C@H](CO)O1)NCc1ccc2c(c1)OCO2	4	2	0	-8	3	x	x	x
Nc1[nH]c(C(=O)c2ccccc2)c(-c2ccc(Cl)cc2)c1C(=O)NCCc1c[nH]c2ccccc12	x	x	0	x	-19*	x	-13	x
C[C@@H](O)C#Cc1ccc([C@@H]2[C@@H](CO)N3CCCCN(S(=O)(=O)Cc4ccccc4)C[C@H]23)cc1	3	-6	0	-5	1	x	x	x
Cn1c(=O)c2c(-c3ccccc3)n(-c3cc([N+](=O)[O-])ccc3N)cc2n(C)c1=O	0	-8	0	0	-14*	4	-26	-21
CN(C(=O)CN1C(=O)NC2(CCc3ccccc32)C1=O)C1CCCCC1 (stereo not given)	1	5	43	1	-13*	2	u	-14
COc1ccc(-c2cc(C(F)(F)F)nc(S(C)(=O)=O)n2)cc1	x	-66	x	x	x	34	x	x
Cc1cccc(N2CCN(Cc3nc(-c4cccc(Cl)c4)oc3C)CC2)n1	x	x	0	x	x	-4	x	x
CCCC1(C)SC(NC(C)=O)=NN1C(C)=O (stereo not given)	2	-47	x	3	x	0	x	x
CC(=O)Nc1ccc(NC(=O)C2CCN(S(=O)(=O)c3ccc4c(c3)OCCO4)CC2)cc1	-3	x	0	0	15	13	x	x
C[C@@H]1CCCCO[C@H](CN(C)C(=O)Nc2ccc3c(c2)OCO3)[C@H](C)CN([C@@H](C)CO)C(=O)c2cc(NC(=O)Nc3ccc4c(c3)OCO4)ccc2O1	-3	-15	0	-1	-2	x	x	x
